Experimental data as given in ChEMBL document CHEMBL4699639, “Discovery of Novel 2-Aniline-1,4-naphthoquinones as Potential New Drug Treatment for Leber's Hereditary Optic Neuropathy (LHON)” (J Med Chem, 2020).
Activity calls are given as the source filed them. The rule behind the calls is not given here.

Assays:
[1] = Suppression of rotenone-induced ATP depletion in human HepG2 cells incubated for 2 hrs by Celltiter-Glo assay; assay type: functional, cell-based; details: HepG2, 2 h
Method in brief: (§1)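 HepG2 cells seeded 10×10^3 per well in 1 g/L glucose, 2% FBS medium the day before. Switched to glucose- and FBS-free medium containing 10 µM rotenone, with compound added at the same time, 2 h at 37 °C. ATP read by CellTiter-Glo luminescence, normalized to DMSO cells without rotenone. Mean ± SEM of ≥3 independent runs. Complex III inhibitors, where used, at 50 nM.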

[2] = molecular target: NAD(P)H dehydrogenase [quinone] 1 (Homo sapiens) (UniProt P15559); experiment: Substrate activity at NQO1 in human HepG2 cells assessed as reduction in cell viability by WST-1 assay; assay type: cell-based
HepG2 [3] = experiment: Suppression of rotenone-induced ATP depletion in human HepG2 cells assessed as increase in rescue of ATP level at 1 uM incubated for 2 hrs by Celltiter-Glo assay; assay type: functional, cell-based; method in brief: as §1
SH-SY5Y [4] = experiment: Cytotoxicity against human SH-SY5Y cells assessed as reduction in cell viability at 25 uM incubated for 24 hrs by Celltiter-blue assay; assay type: cell-based
Method in brief: (§2)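 HepG2 or SH-SY5Y seeded 10×10^3 per well the day before in 1 g/L glucose medium with 2% FBS. Medium replaced with fresh 2% FBS, 1 g/L glucose medium containing compound (25 µM) for 24 h at 37 °C. CellTiter-Blue added for 4 h, fluorescence read at 560/590 nm. Viability given as % of vehicle/untreated cells. Mean ± SEM of ≥3 independent runs.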

SH-SY5Y [5] = experiment: Cytotoxicity against human SH-SY5Y cells assessed as reduction in cell viability by WST-1 assay; assay type: cell-based
[6] = Cytotoxicity against […] assessed as reduction in cell viability by WST-1 assay; assay type: cell-based; details: r28
HepG2 [7] = experiment: Suppression of rotenone-induced ATP depletion in human HepG2 cells assessed as rescue of ATP level at 5 uM incubated for 2 hrs in presence of NQO1 inhibitor dicoumarol by Celltiter-Glo assay; assay type: functional, cell-based
HepG2 [8] = experiment: Suppression of rotenone-induced ATP depletion in human HepG2 cells assessed as rescue of ATP level at 5 uM incubated for 2 hrs in presence of NQO1 irreversible inhibitor ES936 by Celltiter-Glo assay; assay type: functional, cell-based
HepG2 [9] = experiment: Suppression of rotenone-induced ATP depletion in human HepG2 cells assessed as rescue of ATP level at 5 uM incubated for 2 hrs in presence of complex III inhibitor myxothiazol by Celltiter-Glo assay; assay type: functional, cell-based; method in brief: as §1
HepG2 [10] = experiment: Suppression of rotenone-induced ATP depletion in human HepG2 cells assessed as rescue of ATP level at 5 uM incubated for 2 hrs in presence of complex III inhibitor antimycin by Celltiter-Glo assay; assay type: functional, cell-based; method in brief: as §1
HepG2 [11] = experiment: Cytotoxicity against human HepG2 cells assessed as reduction in cell viability incubated for 24 hrs by Celltiter-blue assay; assay type: cell-based; details: HepG2, 24 h
SH-SY5Y [12] = experiment: Cytotoxicity against human SH-SY5Y cells assessed as reduction in cell viability incubated for 24 hrs by Celltiter-blue assay; assay type: cell-based
HepG2 [13] = experiment: Suppression of rotenone-induced ATP depletion in human HepG2 cells assessed as increase in rescue of ATP level at 0.1 to 1 uM incubated for 2 hrs by Celltiter-Glo assay; assay type: functional, cell-based; details: dose microM 0.1-1, time 2.0 hrs; method in brief: as §1
[14] = molecular target: NAD(P)H dehydrogenase [quinone] 1 (Homo sapiens) (UniProt P15559); experiment: Substrate activity at NQO1 in human HepG2 cells assessed as reduction in cell viability in presence of NQO1 inhibitor dicoumarol by WST-1 assay; assay type: cell-based
[15] = Suppression of rotenone-induced ATP depletion in human HepG2 cells assessed as rescue of ATP level incubated for 2 hrs by Celltiter-Glo assay relative to control; assay type: functional; set-up: concentration or dose not given beside the values; method in brief: as §1
[16] = Cytotoxicity against human HepG2 cells assessed as cell viability at 25 uM incubated for 24 hrs by Celltiter-blue assay relative to control; assay type: cell-based; details: read-out: Activity; method in brief: as §2
[17] = molecular target: NAD(P)H dehydrogenase [quinone] 1 (Homo sapiens) (UniProt P15559); experiment: Substrate activity at recombinant NQO1 (unknown origin) assessed as reduction in NADH level at 20 uM measured for 6 mins by microplate reader analysis
HepG2 [18] = experiment: Cytotoxicity against human HepG2 cells assessed as cell reduction in cell viability at 25 uM incubated for 24 hrs by Celltiter-blue assay; assay type: cell-based; details: hepg2, 24 h; method in brief: as §2
HepG2 [19] = experiment: (§3) Suppression of rotenone-induced ATP depletion in human HepG2 cells assessed as rescue of ATP level at 5 uM incubated for 2 hrs by Celltiter-Glo assay relative to control; assay type: functional; method in brief: as §1
[20] = as §3; assay type: functional; method in brief: as §1
[21] = Cytoprotection against rotenone-induced C57BL/6J mouse retinal ganglion cells loss assessed as cell survival at 10 uM incubated for 24 hrs by Hoechst 33342 staining based counting method (reference value: 41%); assay type: functional; details: RGC, read-out: Activity
Method in brief: (§4)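 Retinal explants from 6–8 month old female wild-type C57BL/6J mice, enucleated eyes placed in ice-cold HBSS. Explants incubated 24 h ex vivo in pre-warmed Neurobasal A with compounds in 0.1% DMSO, alone for toxicity or with 100 µM rotenone for activity. Hoechst 33342-stained nuclei (and anti-RBPMS-positive RGCs) counted in the central retina ganglion cell layer. Mean ± SEM, 1-way ANOVA with Tukey.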

[22] = Cytotoxicity against C57BL/6J mouse RGC cells at 20 uM incubated for 24 hrs by Hoechst 33342 staining based counting method; assay type: cell-based; method in brief: as §4

Sequence of NAD(P)H dehydrogenase [quinone] 1 (Homo sapiens) (P15559 whole entry): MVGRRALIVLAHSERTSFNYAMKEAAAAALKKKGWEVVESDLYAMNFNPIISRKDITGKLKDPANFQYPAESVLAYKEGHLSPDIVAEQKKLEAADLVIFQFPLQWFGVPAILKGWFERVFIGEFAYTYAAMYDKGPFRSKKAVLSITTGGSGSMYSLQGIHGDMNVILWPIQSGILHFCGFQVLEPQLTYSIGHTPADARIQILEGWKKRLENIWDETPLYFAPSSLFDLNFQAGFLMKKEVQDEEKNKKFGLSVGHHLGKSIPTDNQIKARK

Question: What does the source list for `CC1=C(Nc2ccc(F)c(C(F)(F)F)c2)C(=O)c2ccccc2C1=O`?
Answer: EC50 [1]: 0.91 µM; Activity [2]: Active; Activity (HepG2 [3]): Active; Activity (SH-SY5Y [4]): Non-Toxic; Activity (SH-SY5Y [5]): Non-Toxic; Activity [6]: Non-Toxic; Activity (HepG2 [7]): inactive; Activity (HepG2 [8]): inactive; Activity (HepG2 [9]): inactive; Activity (HepG2 [10]): inactive; IC50 (HepG2 [11]): > 100 µM; IC50 (SH-SY5Y [12]): > 100 µM; Activity (HepG2 [13]): Active; Activity [14]: inactive; Activity [15]: 52.6%; viability at 24 h, 25 µM [16]: 101%

Question: With `CC1=C(CCCC(=O)NCCc2ccc(O)cc2)C(=O)c2ccccc2C1=O` as the compound, how does the EC50 [1] read?
Answer: The EC50 was 0.8 µM.

Question: And the IC50 (HepG2 [11])?
Answer: Its IC50 is > 100 µM.

Question: What about the IC50 (SH-SY5Y [12]) of the same compound?
Answer: Its IC50 is 76 µM.

Question: What about the Activity (HepG2 [13]) of the same compound?
Answer: Its Activity is “Active”.

Question: And the Activity [17]?
Answer: Its Activity is “inactive”.

Question: With `O=C1C(Cl)=C(NCCc2ccccc2)C(=O)c2ccccc21` as the compound, how does the Activity (HepG2 [3]) read?
Answer: The Activity was “Active”.

Question: Which results are given for `COC1=C(Nc2ccc(F)c(C(F)(F)F)c2)C(=O)c2ccccc2C1=O`?
Answer: EC50 [1]: 0.46 µM; Activity [2]: Active; Activity (HepG2 [3]): Active; Activity (SH-SY5Y [4]): Non-Toxic; Activity (SH-SY5Y [5]): Non-Toxic; Activity [6]: Non-Toxic; Activity (HepG2 [7]): inactive; Activity (HepG2 [8]): inactive; Activity (HepG2 [9]): inactive; Activity (HepG2 [10]): inactive; IC50 (HepG2 [11]): > 100 µM; IC50 (SH-SY5Y [12]): > 100 µM; Activity (HepG2 [13]): Active; Activity [17]: Active; Activity [14]: inactive; Activity [15]: 58.6%; viability at 24 h, 25 µM [16]: 96.5%

Question: Which Activity (HepG2 [3]) does the source give for `CC(C)SC1=C(Nc2cccc(C(F)(F)F)c2)C(=O)c2ccccc2C1=O` here?
Answer: Its Activity is “Active”.

Question: What about the Activity (HepG2 [18]) of the same compound?
Answer: Its Activity is “Toxic”.

Question: What about the Activity (SH-SY5Y [4]) of the same compound?
Answer: Its Activity is “Toxic”.

Question: For `O=C1C(Cl)=C(Nc2ccc(F)c(C(F)(F)F)c2)C(=O)c2ccccc21`, which Activity [15] is on record?
Answer: The Activity was 40.3%.

Question: What about the viability at 24 h, 25 µM [16] of the same compound?
Answer: Its viability at 24 h, 25 µM is 65.8%.

Question: With `O=C(OC1=C(c2ccccc2)C(=O)c2ccccc2C1=O)c1cccc([N+](=O)[O-])c1` as the compound, how does the Activity (SH-SY5Y [4]) read?
Answer: The Activity was “Toxic”.

Question: Which Activity (HepG2 [3]) does the source give for `CCOC1=C(Nc2ccccc2)C(=O)c2ccccc2C1=O` here?
Answer: The Activity was “inactive”.

Question: And the Activity (SH-SY5Y [4])?
Answer: The Activity was “Non-Toxic”.

Question: Which Activity (HepG2 [3]) does the source give for `O=C1C=C(NCc2ccccc2)C(=O)c2ccccc21` here?
Answer: Its Activity is “Active”.

Question: And the Activity (SH-SY5Y [4])?
Answer: Its Activity is “Toxic”.

Question: With `O=C1C=C(NCCc2ccccc2)C(=O)c2ccccc21` as the compound, how does the Activity (SH-SY5Y [4]) read?
Answer: The Activity was “Toxic”.

Question: With `CSC1=C(Nc2cccc(C(F)(F)F)c2)C(=O)c2ccccc2C1=O` as the compound, how does the Activity (SH-SY5Y [4]) read?
Answer: Its Activity is “Non-Toxic”.

Question: Which Activity (HepG2 [3]) does the source give for `CCNC1=C(Nc2ccccc2)C(=O)c2ccccc2C1=O` here?
Answer: The Activity was “Active”.

Question: What about the Activity (SH-SY5Y [4]) of the same compound?
Answer: The Activity was “Non-Toxic”.

Question: Which Activity (HepG2 [3]) does the source give for `O=C1C(Cl)=C(Nc2ccccc2)C(=O)c2ccccc21` here?
Answer: Its Activity is “Active”.

Question: For `CNC1=C(Nc2ccccc2)C(=O)c2ccccc2C1=O`, which Activity (SH-SY5Y [4]) is on record?
Answer: Its Activity is “Non-Toxic”.

Question: What about the Activity [17] of the same compound?
Answer: Its Activity is “inactive”.

Question: With `CCSC1=C(Nc2cccc(C(F)(F)F)c2)C(=O)c2ccccc2C1=O` as the compound, how does the Activity [2] read?
Answer: The Activity was “Active”.

Question: What about the Activity (HepG2 [3]) of the same compound?
Answer: The Activity was “Active”.

Question: What about the Activity (HepG2 [18]) of the same compound?
Answer: The Activity was “Toxic”.

Question: And the Activity (SH-SY5Y [4])?
Answer: The Activity was “Toxic”.

Question: What about the Activity (SH-SY5Y [5]) of the same compound?
Answer: The Activity was “Non-Toxic”.

Question: And the Activity [6]?
Answer: Its Activity is “Non-Toxic”.

Question: And the Activity [14]?
Answer: The Activity was “inactive”.

Question: For `CCCCC1=C(C)C(=O)c2ccccc2C1=O`, which Activity (SH-SY5Y [4]) is on record?
Answer: Its Activity is “Toxic”.

Question: For `O=C1C(Cl)=C(NCCC(F)(F)F)C(=O)c2ccccc21`, which Activity (HepG2 [19]) is on record?
Answer: Its Activity is “inactive”.

Question: What does the source list for `CSC1=C(Nc2cc(C(F)(F)F)ccc2F)C(=O)c2ccccc2C1=O`?
Answer: Activity (HepG2 [3]): Active; Activity (SH-SY5Y [4]): Non-Toxic

Question: What does the source list for `O=C1C=C(Nc2ccc(F)c(C(F)(F)F)c2)C(=O)c2ccccc21`?
Answer: Activity (SH-SY5Y [4]): Non-Toxic; Activity [15]: 54.5%; viability at 24 h, 25 µM [16]: 35.6%

Question: What does the source list for `COC1=C(Nc2cccc(C(F)(F)F)c2)C(=O)c2ccccc2C1=O`?
Answer: Activity [2]: Active; Activity [20]: 70%; Activity (HepG2 [3]): Active; Activity (SH-SY5Y [4]): Non-Toxic; Activity (SH-SY5Y [5]): Non-Toxic; Activity [6]: Non-Toxic; Activity [14]: inactive

Question: With `COC1=C(OC)C(=O)C(CCCCCCCCCCO)=C(C)C1=O` [IDEBENONE] as the compound, how does the EC50 [1] read?
Answer: The EC50 was 0.94 µM.

Question: And the Activity [20]?
Answer: The Activity was 70%.

Question: What about the Activity (SH-SY5Y [4]) of the same compound?
Answer: The Activity was “Toxic”.

Question: What about the Activity (HepG2 [9]) of the same compound?
Answer: The Activity was “inactive”.

Question: And the Activity (HepG2 [10])?
Answer: Its Activity is “inactive”.

Question: What about the IC50 (HepG2 [11]) of the same compound?
Answer: Its IC50 is 64.5 µM.

Question: What about the IC50 (SH-SY5Y [12]) of the same compound?
Answer: Its IC50 is 15.9 µM.

Question: What about the Activity (HepG2 [13]) of the same compound?
Answer: Its Activity is “Active”.

Question: And the viability at 10 µM [21]?
Answer: The viability at 10 µM was 73%.

Question: What about the Activity [22] of the same compound?
Answer: Its Activity is “Toxic”.

Question: What about the Activity [15] of the same compound?
Answer: The Activity was 44.3%.

Question: And the viability at 24 h, 25 µM [16]?
Answer: The viability at 24 h, 25 µM was 92.8%.
